# Hits are enriched below; roughly 4% of the tested compounds scored in any of these assays.
# hERG protect – hERG (human) protection from proarrhythmic block; CHO-hERG, FluxOR thallium flux, dofetilide IC70 present; activation (rescue from dofetilide block), less the hit threshold, % at 10 µM; Q12809; 0.51% of 310,000 active; AID 1511;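 active = activation above the mean of controls blocked by dofetilide plus 5 SD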;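 note: thallium influx through hERG after potassium depolarization seen as dye fluorescence rise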
# KCNQ1 pot – potentiators or activators of human KCNQ1 potassium channel | P51787 | CHO-K1 KCNQ1, thallium flux FluxOR fluorescence; stronger effect = higher value | B-score at 10 µM | 0.35% of 310,000 active | AID 2648;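 active = fluorescence ratio B-score, a plate-corrected score, at least three library SD, with initial intensity B-score within 5 SD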
#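 Test system: CHO-K1 cells stably expressing KCNQ1 / Medium: assay buffer / Also added: depolarizing K+/Tl+ stimulus, K2SO4 and Tl2SO4 each 12.5 mM in 5x stock / Incubation: 90 min dye loading and 20 min compound exposure, both at room temperature / Signal: thallium influx via FluxOR fluorescence, kinetic imaging / Evaluation: B score of baseline-normalized fluorescence ratio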
# KCNK9 inh – inhibitors of human KCNK9 two-pore domain potassium channel. 1.2% of 310,000 active. B-score at 10 µM. Q9NPC2. HEK293 KCNK9, FluxOR thallium flux fluorescence; stronger effect = lower value;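 active = ratio B-score over 3 SD below the library mean, with starting fluorescence within 5 SD of its mean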;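 note: negative B-score means less thallium flux so channel inhibition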
# KCNQ1 inh – human KCNQ1 channel inhibition; B-score at 10 µM; P51787; 1.3% of 310,000 active; CHO-K1 KCNQ1, FluxOR thallium flux fluorescence; stronger effect = higher value; AID 2642;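 active = compounds whose thallium flux B-score, printed positive for inhibition, exceeds three library SD while starting fluorescence stays within three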;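 note: channel opened by potassium depolarization with thallium stimulus after 20 min compound exposure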
# PHOSPHO1 block – inhibitors of human PHOSPHO1 phosphatase. Q8TCT1. recombinant PHOSPHO1, absorbance phosphatase assay. inhibition, % at 13.3 µM. 1.1% of 290,000 active; in the data active = inhibition above about 60%
# KCNK3 block – human KCNK3 channel inhibition, primary screen; CHO-KCNK3 thallium flux, FluxOR fluorescence; stronger effect = lower value; B-score at 10 µM; 0.84% of 340,000 active;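 active = B-score under library mean minus 4 SD, starting fluorescence ratio at most library mean plus 5 SD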;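 note: more negative B-score means stronger inhibition of thallium flux through KCNK3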
# KCNK9 block conf – confirmation of human KCNK9 potassium channel inhibitors; HEK293 KCNK9 cells, FluxOR thallium flux fluorescence; shares compounds with KCNK9 inh; 43% of 4,900 active; inhibition, % at 10 µM; AID 492992;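 active = thallium signal inhibited by more than 5 SD of the compound-free buffer control wells, on both duplicate plates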
# Kir2-1 spec – tests whether KCNK9 modulators also affect mouse Kir2.1. inhibition, % at 10 µM. 4% of 4,900 active. shares compounds with KCNK9 inh. Kir2.1 cells, FluxOR thallium flux fluorescence;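 active = thallium signal drop more than 5 SD beyond the mean of the no-compound control wells, seen in both duplicate plates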;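 note: signal is fluorescence rise after thallium addition divided by baseline fluorescence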
# HEK293 Tl ctr – second counter-screen for KCNK9 modulators: effect in non-induced cells | shares compounds with KCNK9 inh | non-induced KCNK9-HEK293, FluxOR thallium flux | inhibition, % at 10 µM | 40% of 4,900 active | AID 492997;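 active = thallium signal drop beyond 5 SD of the untreated control mean, on both duplicate plates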
# A number is an active result; – = inactive; · = no result given.
SMILES,hERG protect,KCNQ1 pot,KCNK9 inh,KCNQ1 inh,PHOSPHO1 block,KCNK3 block,KCNK9 block conf,Kir2-1 spec,HEK293 Tl ctr
CC1(C)CN=C(NC2CCCCC2)S1,–,–,–,–,–,–,·,·,·
CC(=O)c1cccc(NC(=O)c2ccc(N(Cc3ccccc3)S(C)(=O)=O)cc2)c1,–,–,–,–,–,–,·,·,·
CN(C)c1nc(=S)nc(NCc2ccccc2)[nH]1,–,–,–,–,–,–,·,·,·
COc1cccc(-n2cc(CN(C)Cc3nc(Cc4ccccc4)no3)cn2)c1,–,–,–,–,–,–,–,–,–
CC1C(=NO)C(C)C(c2ccc(N(C)C)cc2)NC1c1ccc(N(C)C)cc1 (configuration not stated),–,–,–,–,–,–,–,–,–
Cn1c(=O)n(C)c2cc(S(=O)(=O)NCC(=O)O)ccc21,–,–,–,–,–,–,·,·,·
COc1ccccc1-c1nc(C#N)c(N2CCN(c3ccccc3)CC2)o1,–,–,-11.5,–,–,–,44.0%,–,–
Cc1ccc(NC(=O)C2CCCN(S(=O)(=O)c3c(C)noc3C)C2)cc1 (configuration not stated),–,–,–,–,–,–,·,·,·
CCOC(=O)c1[nH]c2ccc(OC)cc2c1NC(=O)c1ccc2c(c1)OCO2,–,–,–,–,–,–,·,·,·
CCCc1nc(SCC(=O)NC2CC2)c2c(C)c(C)sc2n1,–,–,–,–,–,–,·,·,·
CCCCc1ccc(NC(=O)CN(C)CC(=O)Nc2ccccc2Cl)cc1,–,–,–,–,–,–,–,–,–
COc1cc(/C=N/Nc2ccccc2)ccc1O,–,–,–,–,–,–,·,·,·
CCC(=O)NC(=S)Nc1ccc(N2CCN(C(=O)c3ccc(Cl)cc3)CC2)cc1,–,–,–,–,–,–,·,·,·
Nc1nc(COC(=O)c2ccc3c(c2)OCCO3)nc(Nc2ccccc2)n1,·,·,·,·,·,–,·,·,·
O=C(Cc1c(Cl)cccc1Cl)OCC(=O)N1CCc2ccccc2C1,–,–,–,–,–,–,–,–,–
Cc1ccccc1C1CCCN(Cc2nc(CC3CC3)no2)C1 (configuration not stated),–,–,–,–,–,–,–,–,–
O=C(CSc1nc(-c2ccccc2Cl)ns1)c1ccc(Cl)cc1,–,–,-12,–,–,–,46%,–,43%
COc1cc(C)nc(N(Cc2ccccc2)S(=O)(=O)c2ccccc2)n1,–,–,-16,–,–,–,56%,–,44%
COc1cccc(C(=O)Nc2ccc(-c3nnc(-c4ccco4)o3)cc2)c1,–,–,–,–,–,–,·,·,·
O=C(NCc1ccco1)c1ccccc1NS(=O)(=O)c1ccc(Cl)s1,–,–,–,–,–,–,·,·,·
CCCN1C(=O)c2cccc3c(N4CCCCC4)ccc(c23)C1=O,–,–,–,–,–,–,·,·,·
Cc1ccc(C(=O)NCCSc2ccc(Cl)cc2)cc1S(=O)(=O)Nc1ccccc1,–,–,–,–,–,–,–,–,–
COCCCN(C(=O)CSc1nc2ccccc2c(=O)n1C)c1c(N)n(Cc2ccccc2)c(=O)[nH]c1=O,·,·,·,·,·,–,·,·,·
COc1cccc(Nc2nc(-c3sc(NC(=O)c4ccco4)nc3C)cs2)c1,–,–,-11,–,–,–,50%,–,–
COc1ccc(O)c(C(=O)c2cc(C(=O)NCCc3ccccc3)c(=O)n(CCc3ccccc3)c2)c1,–,–,–,–,–,–,–,–,–
SMILES,hERG protect,KCNQ1 pot,KCNK9 inh,KCNQ1 inh,PHOSPHO1 block,KCNK3 block,KCNK9 block conf,Kir2-1 spec,HEK293 Tl ctr
COC(=O)CC(=O)CSc1nc2c(cc1C#N)CCC2,–,–,–,–,–,–,·,·,·
CN(Cc1ccccc1)C(=O)COc1ccc(Br)cc1Cl,–,–,-12,–,–,–,37%,–,30%
Cc1ccc(Sc2c(CO)c(-c3ccccc3)nn2C)cc1,–,–,–,–,–,–,·,·,·
Cc1cc(C2(c3ccc(O)c(C)c3)OC(=O)c3ccccc32)ccc1O,–,–,-12.2,–,–,–,55.0%,–,–
N#CCN1C(=O)C(=O)N(Cc2cccc(C(F)(F)F)c2)C1=O,–,–,–,–,–,–,·,·,·
COc1ccccc1CN(Cc1cc2cc(C)ccc2[nH]c1=O)Cc1nnnn1Cc1ccco1,–,–,-8.7,–,–,–,–,–,36%
CCc1ccc(N(CC)C(=O)c2ccc3c(Cl)c4c(nc3c2)CCC4)cc1,–,–,–,–,–,–,–,–,27%
CCOc1cc(C(=O)NC(=S)Nc2cccnc2)cc(OCC)c1OCC,–,–,–,–,–,–,·,·,·
CCOc1ccccc1N1CCN(C(=O)C(Sc2ccccc2)c2ccccc2)CC1 (configuration not stated),–,–,-12,–,–,–,56%,–,28%
Cc1onc(-c2ccccc2Cl)c1C(=O)NC(=S)NCc1cccnc1,–,–,–,–,–,–,–,–,–
FC(F)(F)c1ccc(CSc2nccn2-c2ccccc2)cc1,–,–,–,–,–,–,–,–,–
C/C(=N/NC(=O)C1CC1(c1ccccc1)c1ccccc1)c1ccco1 (configuration not stated),–,–,–,–,–,–,·,·,·
Cc1cc(C)c(NC(=O)/C(C#N)=C/c2ccc(OCc3ccc(F)cc3)cc2)c(C)c1,–,–,–,–,–,–,–,–,–
Cc1cc(C(C)(C)C)oc1C(=O)N1CCN(C(=O)c2oc(C(C)(C)C)cc2C)CC1,–,–,–,–,–,–,·,·,·
Cc1cc(S(=O)(=O)N2CCCC(N(C)CCc3ccccn3)C2)c(C)cc1Cl (configuration not stated),–,–,–,–,–,–,–,–,–
COc1cccc(COCCN2CCN(S(=O)(=O)c3ccc(C)cc3)CCC2=O)c1,–,–,–,–,–,–,–,–,–
CCC1=C/C(=C/c2sc3ccccc3[n+]2CC)CC(C)(C)C1,–,–,–,–,–,–,·,·,·
CCOC(=O)Cn1cnc2scc(-c3ccc(C)c(C)c3)c2c1=O,–,–,–,–,–,–,–,–,–
CC(C)C(=O)Nc1ccc2nn(-c3ccc(F)cc3)nc2c1,–,–,–,–,–,–,–,–,–
O=c1c(Cc2ccc(Cl)cc2)c(O)ccn1Cc1cccc(Cl)c1,–,–,–,–,–,–,–,–,–
O=C(NCCOc1ccc(Cl)cc1)c1ccc2ccccc2n1,–,–,–,–,–,–,–,–,–
